Results as given in ChEMBL document CHEMBL3763106, “Glucose-derived spiro-isoxazolines are anti-hyperglycemic agents against type 2 diabetes through glycogen phosphorylase inhibition” (Eur J Med Chem, 2016).
pIC50, pKi: −log10 of the molar value. Calls of active or inactive are those of the source. The calls are words filed in the database; no cut-off is given here.

Assays:
[1] = target: T1, Glycogen phosphorylase, muscle form (Oryctolagus cuniculus, UniProt P00489); experiment: Inhibition of rabbit muscle glycogen phosphorylase b
T1 sequence (P00489 whole entry): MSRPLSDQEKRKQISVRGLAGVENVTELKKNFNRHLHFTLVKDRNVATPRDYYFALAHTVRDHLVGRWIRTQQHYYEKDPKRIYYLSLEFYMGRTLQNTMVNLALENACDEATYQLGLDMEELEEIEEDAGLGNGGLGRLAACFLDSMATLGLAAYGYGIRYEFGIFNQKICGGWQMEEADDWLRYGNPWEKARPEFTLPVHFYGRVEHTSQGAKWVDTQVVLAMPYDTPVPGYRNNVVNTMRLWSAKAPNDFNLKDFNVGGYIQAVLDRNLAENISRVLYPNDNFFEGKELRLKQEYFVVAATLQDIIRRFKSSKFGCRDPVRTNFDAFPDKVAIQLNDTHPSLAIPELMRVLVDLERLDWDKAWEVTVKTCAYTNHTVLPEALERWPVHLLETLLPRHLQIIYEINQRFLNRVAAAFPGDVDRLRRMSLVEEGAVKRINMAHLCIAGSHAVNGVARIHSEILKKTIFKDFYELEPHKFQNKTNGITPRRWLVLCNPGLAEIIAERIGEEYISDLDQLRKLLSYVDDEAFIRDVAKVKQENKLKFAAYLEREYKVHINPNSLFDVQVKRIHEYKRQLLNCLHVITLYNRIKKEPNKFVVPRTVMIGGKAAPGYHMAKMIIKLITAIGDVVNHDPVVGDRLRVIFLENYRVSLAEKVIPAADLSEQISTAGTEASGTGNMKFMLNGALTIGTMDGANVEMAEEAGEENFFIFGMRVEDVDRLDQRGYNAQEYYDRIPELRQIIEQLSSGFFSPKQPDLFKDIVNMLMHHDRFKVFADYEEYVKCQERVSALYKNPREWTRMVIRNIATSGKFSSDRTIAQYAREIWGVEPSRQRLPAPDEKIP

[2] = target: T2, Glycogen phosphorylase, liver form (Rattus norvegicus, UniProt P09811); experiment: Inhibition of glycogen phosphorylase in Wistar rat hepatocytes assessed as decrease in glucagon stimulated glucose release after 3 hrs by glucose oxidase method; assay type: cell-based, Hepatocyte
T2 sequence (P09811 whole entry): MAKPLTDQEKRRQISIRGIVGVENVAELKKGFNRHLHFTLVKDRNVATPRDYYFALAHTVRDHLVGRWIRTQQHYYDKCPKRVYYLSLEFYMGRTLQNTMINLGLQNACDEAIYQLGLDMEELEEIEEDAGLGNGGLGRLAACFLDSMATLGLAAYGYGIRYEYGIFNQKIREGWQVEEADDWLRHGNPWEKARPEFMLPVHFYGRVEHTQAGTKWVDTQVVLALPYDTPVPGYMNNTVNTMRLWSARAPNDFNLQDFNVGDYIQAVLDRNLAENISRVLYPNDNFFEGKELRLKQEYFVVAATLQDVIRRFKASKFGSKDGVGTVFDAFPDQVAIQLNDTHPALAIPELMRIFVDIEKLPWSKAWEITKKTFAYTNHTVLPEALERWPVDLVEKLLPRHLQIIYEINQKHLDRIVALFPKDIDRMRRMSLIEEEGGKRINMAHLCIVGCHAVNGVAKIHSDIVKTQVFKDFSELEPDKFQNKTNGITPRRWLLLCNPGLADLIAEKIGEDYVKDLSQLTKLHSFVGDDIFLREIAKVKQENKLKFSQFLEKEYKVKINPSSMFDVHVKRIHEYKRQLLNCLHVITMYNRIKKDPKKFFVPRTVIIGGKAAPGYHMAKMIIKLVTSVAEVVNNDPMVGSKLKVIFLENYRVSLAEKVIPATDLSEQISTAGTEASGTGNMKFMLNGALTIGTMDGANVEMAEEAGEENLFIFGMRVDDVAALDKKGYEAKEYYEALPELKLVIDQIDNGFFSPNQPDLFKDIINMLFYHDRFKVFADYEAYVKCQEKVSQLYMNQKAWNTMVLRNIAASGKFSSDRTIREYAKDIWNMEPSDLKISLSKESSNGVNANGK
Procedure, shortened: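 Hepatocytes from male Wistar rats (160-220 g) isolated by two-step perfusion, viability >75%. Seeded at 830,000 cells/well, then cultured 24 h with 100 nM dexamethasone. Incubated 3 h in Hepes-bicarbonate buffer pH 7.4 with 0.1% BSA, 100 nM glucagon and inhibitor at several concentrations. Supernatant glucose measured by glucose oxidase (A492). IC50 taken from % of glucagon-stimulated value, mean of three independent experiments.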

[3] = target: T3, Glycogen phosphorylase, liver form (Homo sapiens, UniProt P06737); experiment: Inhibition of glycogen phosphorylase in human hepatocytes assessed as decrease in glucagon stimulated glucose release after 3 hrs by glucose oxidase method; assay type: cell-based, Hepatocyte
T3 sequence (P06737 whole entry): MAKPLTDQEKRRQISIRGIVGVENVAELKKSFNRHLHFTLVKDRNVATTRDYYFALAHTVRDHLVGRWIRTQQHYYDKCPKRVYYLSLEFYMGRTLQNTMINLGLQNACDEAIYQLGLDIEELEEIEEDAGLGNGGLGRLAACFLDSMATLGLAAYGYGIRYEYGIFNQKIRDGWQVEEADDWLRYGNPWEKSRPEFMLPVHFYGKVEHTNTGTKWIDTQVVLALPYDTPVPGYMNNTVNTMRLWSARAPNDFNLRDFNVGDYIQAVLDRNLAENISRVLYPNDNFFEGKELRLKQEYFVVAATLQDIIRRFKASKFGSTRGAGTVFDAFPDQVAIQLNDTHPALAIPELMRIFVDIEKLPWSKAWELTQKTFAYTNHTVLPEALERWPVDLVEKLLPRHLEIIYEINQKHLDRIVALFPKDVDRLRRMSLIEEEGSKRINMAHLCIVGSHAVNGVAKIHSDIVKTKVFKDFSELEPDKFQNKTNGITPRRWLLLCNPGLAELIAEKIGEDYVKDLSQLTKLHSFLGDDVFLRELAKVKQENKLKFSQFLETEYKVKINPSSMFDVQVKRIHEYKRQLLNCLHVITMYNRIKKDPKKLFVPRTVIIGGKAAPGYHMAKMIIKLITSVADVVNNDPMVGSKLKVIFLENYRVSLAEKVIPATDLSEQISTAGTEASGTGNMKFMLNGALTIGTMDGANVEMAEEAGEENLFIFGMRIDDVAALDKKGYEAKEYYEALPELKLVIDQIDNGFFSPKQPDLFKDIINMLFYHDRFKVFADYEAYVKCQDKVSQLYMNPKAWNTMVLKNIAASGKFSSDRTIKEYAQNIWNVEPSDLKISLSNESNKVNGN
Procedure, shortened: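 Human hepatocytes isolated by two-step perfusion of surgical liver pieces and seeded at 1×10⁶/well. Glycogen-loaded for 20 h in medium containing insulin, dexamethasone and 4.5 g/L glucose. Then 3 h in glucose-free DMEM with 100 nM glucagon and inhibitor at several concentrations. Supernatant glucose measured by glucose oxidase (A492). IC50 from % of glucagon-stimulated value, triplicates across 3-5 cultures.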

[4] = target: T3, Glycogen phosphorylase, liver form; experiment: Inhibition of glycogen phosphorylase in human hepatocytes assessed as glucagon stimulated glycogen content after 3 hrs by colorimetric GOD method; assay type: cell-based, Hepatocyte
Procedure, shortened: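 Human hepatocytes, glycogen-loaded 20 h, then 3 h in glucose-free DMEM with 100 nM glucagon and inhibitor. Washed cells digested with amyloglucosidase (0.75 UI/mL, acetate pH 4.8) for 2 h at 40 °C. Released glucose quantified by glucose oxidase. IC50 from % of glucagon-stimulated glycogen, triplicates across 3-5 cultures.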

Rattus norvegicus [5] = experiment: Anti-hyperglycemic activity in Zucker fa/fa rat model assessed as decrease in liver glucose production at 7.5 mg/kg, po administered as single dose for 20 mins followed by glucagon challenge measured for 45 mins by glucose oxidase method; assay type: functional; parameters: scale not given: the % may be the effect or the level left
Procedure, shortened: (§1)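 Acute glucagon challenge in male Zucker fa/fa rats, 10-13 weeks old, 3 treated and 3 vehicle per experiment. Single oral dose (7.5-90 mg/kg range; vehicle 4-5 mL/kg po) given 65 min before the final blood glucose reading. Glucagon 200 µg/kg SC. Tail-vein plasma taken at 0, 10, 20 and 45 min, glucose by glucose oxidase. Hepatic glucose production read as 45-min AUC.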

Rattus norvegicus [6] = experiment: Anti-hyperglycemic activity in Zucker fa/fa rat model assessed as decrease in liver glucose production at 15 mg/kg, po administered as single dose for 20 mins followed by glucagon challenge measured for 45 mins by glucose oxidase method; assay type: functional; parameters: scale not given: the % may be the effect or the level left; procedure, shortened: as §1
Rattus norvegicus [7] = experiment: Anti-hyperglycemic activity in Zucker fa/fa rat model assessed as decrease in liver glucose production at 30 mg/kg, po administered as single dose for 20 mins followed by glucagon challenge measured for 45 mins by glucose oxidase method; assay type: functional; parameters: scale not given: the % may be the effect or the level left; procedure, shortened: as §1
Rattus norvegicus [8] = experiment: Anti-hyperglycemic activity in Zucker fa/fa rat model assessed as decrease in liver glucose production at 60 mg/kg, po administered as single dose for 20 mins followed by glucagon challenge measured for 45 mins by glucose oxidase method; assay type: functional; parameters: scale not given: the % may be the effect or the level left; procedure, shortened: as §1
Rattus norvegicus [9] = experiment: Anti-hyperglycemic activity in Zucker fa/fa rat model assessed as decrease in hepatic glucose production at 30 mg/kg, po administered for 4 days followed by glucagon challenge for 2 days measured for 45 mins; assay type: functional; parameters: scale not given: the % may be the effect or the level left
Procedure, shortened: (§2)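 Male Zucker fa/fa rats, 10-13 weeks old, after 5 days of stabilization; 3 dosed and 3 vehicle controls. Daily oral dosing at 30 mg/kg for 4 days, then glucagon challenge (200 µg/kg, scapular SC). Tail-vein blood taken at 0, 10, 20 and 45 min. Plasma glucose by glucose oxidase, insulin by radioimmunoassay, each expressed as delta from basal. Glucose output given as 45-min AUC.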

Rattus norvegicus [10] = experiment: Anti-hyperglycemic activity in glucagon challenged Zucker fa/fa rat model assessed as decrease in insulinemia at 30 mg/kg, po administered for 6 days measured for 60 mins post last dose by OGTT relative to control; assay type: functional, organism-based
Procedure, shortened: (§3)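 Zucker fa/fa rats received 30 mg/kg po daily for 6 days, with a glucagon challenge after day 4. They were then fasted overnight and given an OGTT (glucose 3 g/kg). Tail-vein plasma glucose measured by glucose oxidase and insulin by radioimmunoassay, each expressed as delta from basal per rat.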

Rattus norvegicus [11] = experiment: Anti-hyperglycemic activity in glucagon challenged Zucker fa/fa rat model assessed as decrease in glycaemia at 30 mg/kg, po administered for 6 days measured for 60 mins post last dose by OGTT relative to control; assay type: functional, organism-based; procedure, shortened: as §3
Rattus norvegicus [12] = experiment: Anti-hyperglycemic activity in po dosed Zucker fa/fa rat model assessed as decrease in liver glucose production administered 20 mins followed by glucagon challenge measured for 45 mins by glucose oxidase method; assay type: functional, organism-based; procedure, shortened: as §1
Rattus norvegicus [13] = experiment: Anti-hyperglycemic activity in Zucker fa/fa rat model assessed as decrease in insulin output at 30 mg/kg, po administered for 4 days followed by glucagon challenge for 2 days measured for 45 mins; assay type: functional, organism-based; procedure, shortened: as §2
[14] = target: T1, Glycogen phosphorylase, muscle form; experiment: Competitive inhibition of rabbit muscle glycogen phosphorylase b by Lineweaver-Burk plot analysis in presence of glucose 1-phosphate

Row | Structure (SMILES) | pIC50 [1] | pIC50 [2] | pIC50 [3] | pIC50 [4] | other results
1 | OC[C@H]1O[C@@]2(CC(c3ccc4c(c3)OCCO4)=NO2)[C@H](O)[C@@H](O)[C@@H]1O | 4.88 | < 4.00 | < 4.00 | < 4.00 | –
2 | CSc1ccc(C2=NO[C@@]3(C2)O[C@H](CO)[C@@H](O)[C@H](O)[C@H]3O)cc1 | 5.25 | < 4.00 | < 4.00 | < 4.00 | –
3 | OC[C@H]1O[C@@]2(CC(c3ccc4c(c3)OCO4)=NO2)[C@H](O)[C@@H](O)[C@@H]1O | 4.09 | < 4.00 | < 4.00 | < 4.00 | –
4 | COc1ccc2cc(C3=NO[C@@]4(C3)O[C@H](CO)[C@@H](O)[C@H](O)[C@H]4O)ccc2c1 | 4.56 | – | – | – | –
5 | COc1cc(OC)cc(C2=NO[C@@]3(C2)O[C@H](CO)[C@@H](O)[C@H](O)[C@H]3O)c1 | 3.49 | < 4.00 | < 4.00 | < 4.00 | –
6 | O=C1CNC(=O)[C@@]2(N1)O[C@H](CO)[C@@H](O)[C@H](O)[C@H]2O | – | – | – | – | pKi [14]: 4.22
7 | OC[C@H]1O[C@@]2(CC(c3cc4ccccc4c4ccccc34)=NO2)[C@H](O)[C@@H](O)[C@@H]1O | 4.09 | < 4.00 | < 4.00 | < 4.00 | –
8 | OC[C@H]1O[C@@]2(CC(c3ccc4cc(O)ccc4c3)=NO2)[C@H](O)[C@@H](O)[C@@H]1O | 5.81 | 4.52 | 4.65 | 4.86 | –
9 | CC(=O)OC[C@H]1O[C@@]2(CC(c3ccc4ccccc4c3)=NO2)[C@H](OC(C)=O)[C@@H](OC(C)=O)[C@@H]1OC(C)=O | – | 4.87 | 5.60 | 5.62 | –

Continued, in another order:

Row | pIC50 [1] | pIC50 [2] | pIC50 [3] | pIC50 [4] | Structure (SMILES) | other results
10 | – | 4.44 | 4.70 | 4.85 | OC[C@H]1O[C@@]2(CC(c3ccc4ccccc4c3)=NO2)[C@H](O)[C@@H](O)[C@@H]1O | Activity (Rattus norvegicus [5]): 3%; Activity (Rattus norvegicus [6]): 18%; Activity (Rattus norvegicus [7]): 30%; Activity (Rattus norvegicus [8]): 33%; Activity (Rattus norvegicus [9]): 19%; Activity (Rattus norvegicus [10]): Active; Activity (Rattus norvegicus [11]): inactive; Activity (Rattus norvegicus [12]): Dose-dependent effect; Activity (Rattus norvegicus [13]): Active
11 | 5.21 | – | – | – | OC[C@H]1O[C@@]2(CC(c3nc4ccccc4s3)=NO2)[C@H](O)[C@@H](O)[C@@H]1O | –
12 | 3.10 | – | – | – | OC[C@H]1O[C@@]2(CC(c3c[nH]c4ccccc34)=NO2)[C@H](O)[C@@H](O)[C@@H]1O | –
13 | 5.00 | – | – | – | OC[C@H]1O[C@@]2(CC(c3cc4ccccc4s3)=NO2)[C@H](O)[C@@H](O)[C@@H]1O | –
14 | 3.55 | – | – | – | OC[C@H]1O[C@@]2(CC(c3cc4ccccc4[nH]3)=NO2)[C@H](O)[C@@H](O)[C@@H]1O | –
15 | 4.60 | – | – | – | OC[C@H]1O[C@@]2(CC(c3cc4ccccc4o3)=NO2)[C@H](O)[C@@H](O)[C@@H]1O | –
